An excerpt weighted towards active compounds, which were near 2.4% of everything screened.
PRMT1 inh = blocks human protein arginine methyltransferase 1 | 370,000 compounds, 1.3% hits | inhibition, % at 2.79 µM | AID 652257 | recombinant PRMT1, activity-based probe fluorescence polarization;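 active means inhibition above about 21% made by adding two undisclosed values, limit read from the data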
SIAE primary = inhibitors of human sialic acid acetylesterase SIAE; Q9HAT2; SIAE FP-Rh probe binding, fluorescence polarization; inhibition, % at 9.66 µM; 370,000 compounds, 0.69% hits; AID 1053197;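 active means inhibition above a cutoff: mean of compounds within the control limits plus 3 SD of those, cut at about 17% in these data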
Target sequence (Q9HAT2 whole entry, looked up): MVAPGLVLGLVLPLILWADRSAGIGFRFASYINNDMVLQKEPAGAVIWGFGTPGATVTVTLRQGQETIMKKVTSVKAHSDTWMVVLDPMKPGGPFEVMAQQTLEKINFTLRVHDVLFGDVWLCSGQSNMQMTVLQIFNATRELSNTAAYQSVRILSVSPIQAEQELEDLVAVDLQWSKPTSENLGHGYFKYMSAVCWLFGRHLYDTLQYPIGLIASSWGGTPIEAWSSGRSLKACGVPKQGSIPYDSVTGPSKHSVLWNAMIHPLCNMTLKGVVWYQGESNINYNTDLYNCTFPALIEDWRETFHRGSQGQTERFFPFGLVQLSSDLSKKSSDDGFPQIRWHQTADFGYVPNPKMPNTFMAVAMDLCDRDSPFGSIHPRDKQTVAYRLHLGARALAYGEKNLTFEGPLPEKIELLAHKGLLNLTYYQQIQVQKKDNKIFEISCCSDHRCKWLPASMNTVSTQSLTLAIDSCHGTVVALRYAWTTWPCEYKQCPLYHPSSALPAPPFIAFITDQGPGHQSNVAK
JMJD2C inh = inhibitors of human GASC-1 (JMJD2C) demethylase; Q9H3R0; GST-JMJD2C(1-420) H3K9me3 demethylation, DELFIA europium; inhibition, % at 2.35 µM; 330,000 compounds, 0.069% hits; AID 2099;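 active means more than half of a compound's replicate wells show inhibition beyond 50%, single wells judged on their own value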;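 further: signal counts dimethyl H3K9 product captured on neutravidin plate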
mABHD4 FP = ABHD4 (mouse) inhibition, primary FP screen; 370,000 compounds, 0.54% hits; Q8VD66; inhibition, % at 8.92 µM; AID 720543; purified mABHD4, FP-Rh probe fluorescence polarization;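 active means inhibition exceeding the mean over every tested compound plus 3 SD, cut at about 30% in these data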
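Assay system: mouse ABHD4 enzyme, wild type / Also added: fluorescent activity-based probe FP-Rh / Doses: single nominal dose of 8.92 µM, 0.89% DMSO final / Timing: 45 min compound pre-incubation plus 60 min probe step, 25 °C / Signal: FP readout, ex 525 nm / em 598 nm / Control set: S159A mutant/DMSO as 100%, compound-well median as 0%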
HTRA1 inhibitor = blocks human HTRA1 serine peptidase | AID 504803 | 340,000 compounds, 0.5% hits | Q92743 | recombinant HTRA1, FP-rhodamine activity-based probe, fluorescence polarization | inhibition, % at 5.96 µM; in the data active means inhibition above about 36%
PRMT1 inh conf = confirmation of human PRMT1 inhibitors; inhibition, % at 2.79 µM; shares compounds with PRMT1 inh; 3,300 compounds, 42% hits; recombinant His-PRMT1, activity-based probe fluorescence polarization; AID 687036;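 active means mean inhibition across replicates above the hit cutoff derived for the earlier primary screen, cut at about 22% in these data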
Of the large screens only hits and unclear results are named; the others gave an inactive call (follow-up assays come after a bar, where shown).

CCCCNS(=O)(=O)/C=C/c1ccc(OC)cc1CNC(=O)OC(C)(C)C	none (no result: JMJD2C inh, HTRA1 inhibitor)
C=CCN1[C@@H](C)COc2cccc(N3CCCC3)c2S1(=O)=O	none (no result: JMJD2C inh, HTRA1 inhibitor)
S=C1NC2=C(CCCC2=C2SCCCS2)C(c2ccccc2)N1 (stereo unspecified)	PRMT1 inh 35 | PRMT1 inh conf inactive
Cc1cc(-c2nnc(SCC(=O)Nc3nc(-c4ccc(Cl)cc4)cs3)o2)no1	PRMT1 inh 41.9 | PRMT1 inh conf inactive
C[C@@H]1[C@@H](O)C[C@@]2(C[C@H](O)c3cc(F)ccc3O2)O[C@H]1c1ccccc1Cl	none (no result: JMJD2C inh, HTRA1 inhibitor)
CCN(C(=O)COC(=O)CCC(=O)c1ccc(Cl)cc1)c1c(N)n(Cc2ccccc2)c(=O)[nH]c1=O	none (no result: JMJD2C inh)
COc1ccc(/C=C2\SC(=S)N(CC(=O)OCC(=O)Nc3ccc([N+](=O)[O-])cc3OC)C2=O)cc1	none (no result: JMJD2C inh)
Cc1sc(NC(=O)CSc2nnc(C)c(=O)[nH]2)c(C#N)c1C	PRMT1 inh 27 | PRMT1 inh conf 24
Cn1c(SCC(=O)NCCN2CCCCC2)nc2cccnc21	none (no result: JMJD2C inh, HTRA1 inhibitor)
CCOC(=O)C1=C(O)/C(=C\c2ccc(CNC(=O)C(=O)Nc3ccccc3)o2)N=C1C	PRMT1 inh 34 | PRMT1 inh conf 23
COc1cccc(-n2cc(-c3ccc(F)cc3)[nH]c2=S)c1	none
O=[N+]([O-])c1ccc(Oc2cccc3cccnc23)c([N+](=O)[O-])c1	none
CC(=O)OCC1=C(C(=O)O)N2C(=O)C(NC(=O)COc3ccc(F)cc3)C2SC1 (stereo unspecified)	PRMT1 inh 37 (no result: JMJD2C inh) | PRMT1 inh conf 48
C=CCN1C(=O)[C@@H](CC(=O)NCCCN2CCCC2=O)[C@]2(C(=O)OCC)CCCCC/C=C/12	none (no result: JMJD2C inh, HTRA1 inhibitor)
O=C(OC12CCCN(C1)/C(=C/c1ccncc1)C2)c1ccc(Cl)cc1 (stereo unspecified)	none (no result: JMJD2C inh, HTRA1 inhibitor)
Oc1c(C=NCc2ccccc2)sc2ccccc12	PRMT1 inh 43 | PRMT1 inh conf 34
CC[N+]1(C)CCC(O)(/C=C/c2ccccc2)C(C(=O)/C=C/c2ccccc2)C1 (stereo unspecified)	PRMT1 inh 68 (no result: JMJD2C inh) | PRMT1 inh conf 49
Nc1cccn2c(-c3ccc(Cl)c(Cl)c3)cnc12	PRMT1 inh 32 | PRMT1 inh conf inactive
CC(=O)NCCN=C(C)c1sc2ccccc2c1O	PRMT1 inh 25 | PRMT1 inh conf 21
Cc1c(NC(=O)C2CCCN(S(=O)(=O)c3c(C(C)C)cc(C(C)C)cc3C(C)C)C2)c(=O)n(-c2ccccc2)n1C (stereo unspecified)	none (no result: JMJD2C inh, HTRA1 inhibitor)
O=C(CSc1nnc(-c2ccc(O)cc2)n1Cc1ccco1)c1cccs1	none
COc1ccc(C(=O)C(=NN)c2ccccc2)cc1	none (no result: JMJD2C inh)
CC(C)Cn1c(-c2ccc(Br)cc2)c[nH]c1=S	PRMT1 inh 41 | PRMT1 inh conf inactive
Nc1nc2ccc(S(=O)(=O)N3CCCCC3)cc2s1	PRMT1 inh 30 | PRMT1 inh conf 73
O=C(CSc1nnc(CNC(=O)c2ccco2)o1)Nc1nc2ccccc2s1	PRMT1 inh 56.4 | PRMT1 inh conf inactive
O=c1c2ccccc2nc(N2CCN(c3ccccc3)CC2)n1Cc1ccccc1	PRMT1 inh 74 | PRMT1 inh conf inactive
O=C(c1ccccc1I)N1CCC(Oc2cccnc2)CC1	none (no result: JMJD2C inh, HTRA1 inhibitor)
O=[N+]([O-])c1ccc(N=Cc2sc3ccccc3c2O)cc1	PRMT1 inh 49 | PRMT1 inh conf inactive
S=C1NC2=C(CCC/C2=C\c2ccc(Cl)cc2)C(c2ccc(Cl)cc2)N1 (stereo unspecified)	PRMT1 inh 27 | PRMT1 inh conf inactive
O=c1c([N+](=O)[O-])c(O)c2ccccc2n1Cc1ccccc1	PRMT1 inh 29 | PRMT1 inh conf inactive
CCOc1ccc(N2C(=O)CC(N3CCN(c4ccc([N+](=O)[O-])cc4)CC3)C2=O)cc1 (stereo unspecified)	none
CN(C)S(=O)(=O)c1cccc(N=C2NN=C(c3ccccc3)CS2)c1	PRMT1 inh 54 (no result: HTRA1 inhibitor) | PRMT1 inh conf 39
Nc1ccccc1SSc1ccccc1N	PRMT1 inh 83 | PRMT1 inh conf 84
Cc1ccc(C)c(NC(=O)C2C3C=CC(O3)C2C(=O)O)c1 (stereo unspecified)	PRMT1 inh 79 | PRMT1 inh conf 38
COc1cccc(CNC(=O)[C@H]2CCCN2C(=O)[C@H]2CCCN2C(=O)c2cccc(F)c2)c1	none (no result: JMJD2C inh, HTRA1 inhibitor)
COC(=O)c1ccc(-c2ccco2)n1Cc1nc(-c2ccc(OC)c(OC)c2)oc1C	PRMT1 inh 29 | PRMT1 inh conf inactive
COC(=O)[C@]12C[C@H](CC(=O)N3CCCCC3)C(=O)N(Cc3ccco3)C1=C[C@H](COCc1ccccc1)O[C@@H]2C	none (no result: JMJD2C inh, HTRA1 inhibitor)
Cc1cccc(C(=O)Nc2nc3ncccn3c2-c2ccc(F)cc2)c1	none (no result: JMJD2C inh, HTRA1 inhibitor)
O=C(NC1CCCC1)c1ccc(COc2ccccc2)o1	none (no result: JMJD2C inh, HTRA1 inhibitor)
COc1ccc(-c2csc(NC(C)=O)n2)cc1OC	none
CSc1ccccc1OCc1cc(C(=O)N(C)Cc2ccc(C)o2)no1	PRMT1 inh 25 | PRMT1 inh conf 28
O=C(NNc1nc(-c2ccccc2)cs1)c1cccs1	PRMT1 inh 51 (no result: HTRA1 inhibitor) | PRMT1 inh conf inactive
N#Cc1cccc(NC(=O)OCCN2C(=O)CCC23CCC(c2ccccc2)CC3)c1 (stereo unspecified)	none (no result: JMJD2C inh, HTRA1 inhibitor)
Cc1nnc(SCC2=C(C(=O)O)N3C(=O)C(NC(=O)Cn4nc(C(F)F)c(Cl)c4C)C3SC2)s1 (stereo unspecified)	PRMT1 inh 28 | PRMT1 inh conf 39
O=C(c1cc(Cl)ccc1F)N1CCCC(c2nc(-c3cccs3)no2)C1 (stereo unspecified)	none (no result: JMJD2C inh, HTRA1 inhibitor)
Cc1cc(C)nc(SCC(=O)N/N=C/c2cccs2)n1	none
CCOC(=O)c1ccc(-n2c(CCC(=O)O)ccc2-c2cccs2)cc1	PRMT1 inh 47 | PRMT1 inh conf inactive
Cc1c([N+](=O)[O-])c(C(=O)Sc2ccc(Br)cc2)nn1C	PRMT1 inh 50 | PRMT1 inh conf 75
Cc1ccccc1N1C(=O)C(Cl)=C(N2CCOCC2)C1=O	none
CC(C)c1ccc(CCNC(=O)CSC(=S)N2CCCC2)cc1	PRMT1 inh 32 | PRMT1 inh conf inactive
COC(=O)C1CSc2[nH]c(=O)sc2C1c1ccccc1 (stereo unspecified)	PRMT1 inh 45.6 | PRMT1 inh conf 25.6
O=c1c2cc3cccnc3nc2ncn1CCc1c[nH]c2ccccc12	none (no result: JMJD2C inh, HTRA1 inhibitor)
COC(=O)c1c(NC(=O)CN2CCC3(O)CCCCC3C2c2ccc(OC)cc2OC)sc(C)c1C (stereo unspecified)	PRMT1 inh 30 | PRMT1 inh conf inactive
CC(=Nc1ccccc1O)c1sc2ccccc2c1O	PRMT1 inh 34 | PRMT1 inh conf 25
Cc1[nH]c2ccccc2c1CC(=O)Nc1ccc(Nc2cccnc2)c(-c2cc(C(F)(F)F)cc(C(F)(F)F)c2)c1	none (no result: JMJD2C inh, HTRA1 inhibitor)
C(=C1/CCCC2=C1Nc1ncnn1C2c1ccccc1)/c1ccccc1 (stereo unspecified)	none (no result: PRMT1 inh, SIAE primary, mABHD4 FP, HTRA1 inhibitor)
CCn1c(CNC(=O)c2ccccc2F)nnc1SCC(=O)NC1CCCCC1	none

Bioassay records: PubChem BioAssay, several laboratories
